Experimental data from ChEMBL document CHEMBL4038328, “Structure-Guided Optimization of HIV Integrase Strand Transfer Inhibitors” (J Med Chem, 2017).

Tests used:
[1] = Inhibition of HIV1 integrase 3' processing activity using 5'-end 32P labeled DNA substrate measured after 2 hrs by PAGE based phosphor imaging method; parameters: species or system Human immunodeficiency virus 1
Outline: (§1)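 Gel-based assay, Mg2+ cofactor: 400 nM integrase with 20 nM DNA substrate 5′-32P-labeled on transferred strand in 50 mM MOPS pH 7.2, 7.5 mM MgCl2, 14 mM 2-mercaptoethanol, inhibitor or DMSO; 2 h at 37 °C. Stopped with formamide/SDS loading buffer; products resolved on 16% denaturing polyacrylamide gels, quantified by phosphorimaging.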

[2] = Inhibition of HIV1 integrase strand transfer activity using 5'-end 32P labeled DNA substrate measured after 2 hrs by PAGE based phosphor imaging method; parameters: species or system Human immunodeficiency virus 1; outline: as §1
[3] = test system: Human immunodeficiency virus 1; test: Antiviral activity against VSV-G pseudotyped HIV1 harboring wild-type integrase infected in HOS cells pretreated […] for 3 hrs followed by viral infection measured after 48 hrs by luciferase reporter gene assay; format: functional, cell-based; settings: Human immunodeficiency virus 1, HOS
Outline: (§2)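 Single-round luciferase HIV-1 vector (pNLNgoMIVR−ΔLUC carrying WT or mutant IN) was pseudotyped with VSV-g by calcium phosphate co-transfection of 293 cells, and supernatant was harvested after 48 h. HOS cells were seeded at 4000/well in DMEM with 5% FBS and 5% newborn calf serum. They were pretreated 3 h at 37 °C with 5–0.0001 μM (11 serial dilutions), then infected for 48 h. Luminescence was normalized to untreated cells, and EC50 came from nonlinear regression.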

[4] = test system: Human immunodeficiency virus 1; test: Antiviral activity against VSV-G pseudotyped HIV1 harboring integrase Y143R mutant infected in HOS cells pretreated […] for 3 hrs followed by viral infection measured after 48 hrs by luciferase reporter gene assay; format: functional, cell-based; settings: Human immunodeficiency virus 1, HOS; outline: as §2
[5] = test system: Human immunodeficiency virus 1; test: Antiviral activity against VSV-G pseudotyped HIV1 harboring integrase N155H mutant infected in HOS cells pretreated […] for 3 hrs followed by viral infection measured after 48 hrs by luciferase reporter gene assay; format: functional, cell-based; settings: Human immunodeficiency virus 1, HOS; outline: as §2
[6] = test system: Human immunodeficiency virus 1; test: Antiviral activity against VSV-G pseudotyped HIV1 harboring integrase G140S/Q148H double mutant infected in HOS cells pretreated […] for 3 hrs followed by viral infection measured after 48 hrs by luciferase reporter gene assay; format: functional, cell-based; settings: Human immunodeficiency virus 1, HOS; outline: as §2
HOS = test: Cytotoxicity against HOS cells assessed as reduction in cell viability after 48 hrs by ATPLite luminescence assay; format: cell-based; settings: human, hos, 48 h
Outline: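 HOS cells seeded at 4000 per well the day before, exposed to compounds over 250 to 0.05 μM at 37 °C for 48 h. ATP measured by luminescence after lysis and 20 min signal development at room temperature.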

[7] = test system: Human immunodeficiency virus 1; test: Selectivity ratio of EC50 for VSV-G pseudotyped HIV1 harboring integrase Y143R mutant infected in HOS cells to EC50 for VSV-G pseudotyped HIV1 harboring wild-type integrase infected in HOS cells; format: functional
Outline: (§3)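 Fold change is the EC50 against the mutant-IN vector divided by the EC50 against the WT-IN vector. Both come from the single-round luciferase infectivity assay in HOS cells, with a 3 h compound pretreatment followed by 48 h infection.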

[8] = test system: Human immunodeficiency virus 1; test: Selectivity ratio of EC50 for VSV-G pseudotyped HIV1 harboring integrase N155H mutant infected in HOS cells to EC50 for VSV-G pseudotyped HIV1 harboring wild-type integrase infected in HOS cells; format: functional; outline: as §3
[9] = test system: Human immunodeficiency virus 1; test: Selectivity ratio of EC50 for VSV-G pseudotyped HIV1 harboring integrase G140S/Q148H mutant infected in HOS cells to EC50 for VSV-G pseudotyped HIV1 harboring wild-type integrase infected in HOS cells; format: functional; outline: as §3
[10] = test system: Human immunodeficiency virus 1; test: Antiviral activity against VSV-G pseudotyped HIV1 harboring integrase G118R mutant infected in HOS cells pretreated […] for 3 hrs followed by viral infection measured after 48 hrs by luciferase reporter gene assay; format: functional, cell-based; settings: Human immunodeficiency virus 1, HOS; outline: as §2
[11] = test system: Human immunodeficiency virus 1; test: Antiviral activity against VSV-G pseudotyped HIV1 harboring integrase T66I mutant infected in HOS cells pretreated […] for 3 hrs followed by viral infection measured after 48 hrs by luciferase reporter gene assay; format: functional, cell-based; settings: Human immunodeficiency virus 1, HOS; outline: as §2
[12] = test system: Human immunodeficiency virus 1; test: Antiviral activity against VSV-G pseudotyped HIV1 harboring integrase E92Q mutant infected in HOS cells pretreated […] for 3 hrs followed by viral infection measured after 48 hrs by luciferase reporter gene assay; format: functional, cell-based; settings: Human immunodeficiency virus 1, HOS; outline: as §2
[13] = test system: Human immunodeficiency virus 1; test: Antiviral activity against VSV-G pseudotyped HIV1 harboring integrase R263K mutant infected in HOS cells pretreated […] for 3 hrs followed by viral infection measured after 48 hrs by luciferase reporter gene assay; format: functional, cell-based; settings: Human immunodeficiency virus 1, HOS; outline: as §2
[14] = test system: Human immunodeficiency virus 1; test: Antiviral activity against VSV-G pseudotyped HIV1 harboring integrase H51Y mutant infected in HOS cells pretreated […] for 3 hrs followed by viral infection measured after 48 hrs by luciferase reporter gene assay; format: functional, cell-based; settings: Human immunodeficiency virus 1, HOS; outline: as §2
[15] = test system: Human immunodeficiency virus 1; test: Antiviral activity against VSV-G pseudotyped HIV1 harboring integrase H51Y/R263K double mutant infected in HOS cells pretreated […] for 3 hrs followed by viral infection measured after 48 hrs by luciferase reporter gene assay; format: functional, cell-based; settings: Human immunodeficiency virus 1, HOS; outline: as §2
[16] = test system: Human immunodeficiency virus 1; test: Selectivity ratio of EC50 for VSV-G pseudotyped HIV1 harboring integrase G118R mutant infected in HOS cells to EC50 for VSV-G pseudotyped HIV1 harboring wild-type integrase infected in HOS cells; format: functional; outline: as §3
[17] = test system: Human immunodeficiency virus 1; test: Selectivity ratio of EC50 for VSV-G pseudotyped HIV1 harboring integrase T66I mutant infected in HOS cells to EC50 for VSV-G pseudotyped HIV1 harboring wild-type integrase infected in HOS cells; format: functional; outline: as §3
[18] = test system: Human immunodeficiency virus 1; test: Selectivity ratio of EC50 for VSV-G pseudotyped HIV1 harboring integrase E92Q mutant infected in HOS cells to EC50 for VSV-G pseudotyped HIV1 harboring wild-type integrase infected in HOS cells; format: functional; outline: as §3
[19] = test system: Human immunodeficiency virus 1; test: Selectivity ratio of EC50 for VSV-G pseudotyped HIV1 harboring integrase R263K mutant infected in HOS cells to EC50 for VSV-G pseudotyped HIV1 harboring wild-type integrase infected in HOS cells; format: functional; outline: as §3
[20] = test system: Human immunodeficiency virus 1; test: Selectivity ratio of EC50 for VSV-G pseudotyped HIV1 harboring integrase H51Y mutant infected in HOS cells to EC50 for VSV-G pseudotyped HIV1 harboring wild-type integrase infected in HOS cells; format: functional; outline: as §3
[21] = test system: Human immunodeficiency virus 1; test: Selectivity ratio of EC50 for VSV-G pseudotyped HIV1 harboring integrase H51Y/R263K double mutant infected in HOS cells to EC50 for VSV-G pseudotyped HIV1 harboring wild-type integrase infected in HOS cells; format: functional; outline: as §3

Question: What does the source list for `CC(=O)OCCCc1cnc2c(c1)c(N)c(C(=O)NCc1ccc(F)cc1F)c(=O)n2O`?
Answer: IC50 [1]: 14300 nM; IC50 [2]: 10 nM; EC50 [3]: 1.4 nM; EC50 [4]: 2.9 nM; EC50 [5]: 5.4 nM; EC50 [6]: 13 nM; CC50 (HOS): > 250000 nM; Ratio EC50 [7]: 2; Ratio EC50 [8]: 4; Ratio EC50 [9]: 9; EC50 [10]: 5.9 nM; EC50 [11]: 0.75 nM; EC50 [12]: 1.2 nM; EC50 [13]: 1.8 nM; EC50 [14]: 0.8 nM; EC50 [15]: 3.9 nM; Ratio EC50 [16]: 4; Ratio EC50 [17]: 0.5; Ratio EC50 [18]: 1; Ratio EC50 [19]: 1; Ratio EC50 [20]: 0.6; Ratio EC50 [21]: 3

Question: With `COC(=O)CCc1cnc2c(c1)c(NCCO)c(C(=O)NCc1ccc(F)cc1F)c(=O)n2O` as the compound, how does the IC50 [1] read?
Answer: The IC50 was 3200 nM.

Question: And the IC50 [2]?
Answer: Its IC50 is 3.1 nM.

Question: What about the EC50 [3] of the same compound?
Answer: Its EC50 is 4.1 nM.

Question: What about the EC50 [4] of the same compound?
Answer: Its EC50 is 3.8 nM.

Question: And the EC50 [5]?
Answer: The EC50 was 3.9 nM.

Question: What about the EC50 [6] of the same compound?
Answer: The EC50 was 16 nM.

Question: What about the CC50 (HOS) of the same compound?
Answer: The CC50 was over 250000 nM.

Question: And the “Ratio EC50” value [7]?
Answer: The value was 0.9.

Question: And the “Ratio EC50” value [8]?
Answer: Its value is 1.

Question: And the “Ratio EC50” value [9]?
Answer: Its value is 4.

Question: And the EC50 [10]?
Answer: Its EC50 is 4.8 nM.

Question: What about the EC50 [11] of the same compound?
Answer: Its EC50 is 0.62 nM.

Question: And the EC50 [12]?
Answer: The EC50 was 2.7 nM.

Question: And the EC50 [13]?
Answer: The EC50 was 6.5 nM.

Question: And the EC50 [14]?
Answer: Its EC50 is 6.9 nM.

Question: And the EC50 [15]?
Answer: Its EC50 is 2.5 nM.

Question: And the “Ratio EC50” value [16]?
Answer: The value was 1.

Question: And the “Ratio EC50” value [17]?
Answer: Its value is 0.2.

Question: What about the “Ratio EC50” value [18] of the same compound?
Answer: The value was 0.7.

Question: And the “Ratio EC50” value [19]?
Answer: Its value is 2.

Question: And the “Ratio EC50” value [20]?
Answer: Its value is 2.

Question: What about the “Ratio EC50” value [21] of the same compound?
Answer: Its value is 0.9.
